Reference: ChEMBL document CHEMBL1649446, “Comparative antipneumococcal activities of sulopenem and other drugs” (2009)
In brackets after ≈: the same amount, converted by molar mass.

Key:
Type in all cases: functional
[1] = test system: Streptococcus pneumoniae; test: Antimicrobial activity against Streptococcus pneumoniae isolate 3791 by agar dilution method
Procedure, shortened: (§1)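 Agar dilution MIC on Mueller-Hinton agar with 5% sheep blood, inocula 10^4 CFU/spot; amoxicillin-clavulanate combined 1:2; S. pneumoniae ATCC 49619 quality control each run.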

[2] = test system: Streptococcus pneumoniae; test: Antimicrobial activity against Streptococcus pneumoniae isolate 3260 by agar dilution method
[3] = test system: Streptococcus pneumoniae; test: Antimicrobial activity against Streptococcus pneumoniae 10 by time-kill analysis
Procedure, shortened: (§2)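 Time-kill in cation-adjusted Mueller-Hinton broth with 5% lysed horse blood; inocula 5 × 105 to 5 × 10^6 CFU/ml; drugs at MIC, 2× and 4× MIC; 35°C shaking water bath; viable counts at 0, 3, 6, 12, 24 h. Bactericidal = ≥3 log10 CFU/ml (99.9%) drop from original inoculum; 90%/99%/99.9% killing scored per strain.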

[4] = test system: Streptococcus pneumoniae; test: Antimicrobial activity against Streptococcus pneumoniae isolate 1424 by agar dilution method; procedure, shortened: as §1
[5] = test system: Streptococcus pneumoniae; test: Antimicrobial activity against Streptococcus pneumoniae isolate 37 by agar dilution method; procedure, shortened: as §1
[6] = test system: Streptococcus pneumoniae; test: Antimicrobial activity against Streptococcus pneumoniae isolate 4755 by agar dilution method; procedure, shortened: as §1
[7] = test system: Streptococcus pneumoniae; test: Antimicrobial activity against Streptococcus pneumoniae isolate 1055 by agar dilution method
[8] = test system: Streptococcus pneumoniae; test: Antimicrobial activity against Streptococcus pneumoniae isolate 2880 by agar dilution method; procedure, shortened: as §1
[9] = test system: Streptococcus pneumoniae; test: Antimicrobial activity against Streptococcus pneumoniae isolate 1394 by agar dilution method
[10] = test system: Streptococcus pneumoniae; test: Antimicrobial activity against Streptococcus pneumoniae isolate 3275 by agar dilution method; procedure, shortened: as §1
[11] = test system: Streptococcus pneumoniae; test: Antimicrobial activity against penicillin-resistant Streptococcus pneumoniae by agar dilution method; procedure, shortened: as §1
[12] = test system: Streptococcus pneumoniae; test: Antimicrobial activity against Streptococcus pneumoniae isolate 3263 by agar dilution method
[13] = test system: Streptococcus pneumoniae; test: Antimicrobial activity against Streptococcus pneumoniae 1 by time-kill analysis
Procedure, shortened: as §2, with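 “12 and” for “12,”, “if” for “=”, “reduction” for “drop”, “90% and 99%” for “90%/99%/99.9%”, “also scored.” for “scored per strain.”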

[14] = test system: Streptococcus pneumoniae; test: Antimicrobial activity against Streptococcus pneumoniae isolate 2617 by agar dilution method; procedure, shortened: as §1
[15] = test system: Streptococcus pneumoniae; test: Antimicrobial activity against Streptococcus pneumoniae 11 by time-kill analysis; procedure, shortened: as §2
[16] = test system: Streptococcus pneumoniae; test: Antimicrobial activity against Streptococcus pneumoniae 12 by time-kill analysis; procedure, shortened: as §2
[17] = test system: Streptococcus pneumoniae; test: Antimicrobial activity against Streptococcus pneumoniae 8 by time-kill analysis; procedure, shortened: as §2
[18] = test system: Streptococcus pneumoniae; test: Antimicrobial activity against Streptococcus pneumoniae isolate 4747 by agar dilution method; procedure, shortened: as §1
[19] = test system: Streptococcus pneumoniae; test: Antimicrobial activity against penicillin-intermediate Streptococcus pneumoniae by agar dilution method
[20] = test system: Streptococcus pneumoniae; test: Antimicrobial activity against Streptococcus pneumoniae 6 by time-kill analysis; procedure, shortened: as §2
[21] = test system: Streptococcus pneumoniae; test: Antimicrobial activity against Streptococcus pneumoniae isolate 3282 by agar dilution method
[22] = test system: Streptococcus pneumoniae; test: Antimicrobial activity against Streptococcus pneumoniae isolate 1146 by agar dilution method; procedure, shortened: as §1
[23] = test system: Streptococcus pneumoniae; test: Antimicrobial activity against Streptococcus pneumoniae isolate 3455 by agar dilution method
[24] = test system: Streptococcus pneumoniae; test: Antimicrobial activity against Streptococcus pneumoniae 4 by time-kill analysis; procedure, shortened: as §2
[25] = test system: Streptococcus pneumoniae; test: Antimicrobial activity against Streptococcus pneumoniae isolate 2686 by agar dilution method; procedure, shortened: as §1
[26] = test system: Streptococcus pneumoniae; test: Antimicrobial activity against Streptococcus pneumoniae 3 by time-kill analysis; procedure, shortened: as §2
[27] = test system: Streptococcus pneumoniae; test: Antimicrobial activity against Streptococcus pneumoniae isolate 3374 by agar dilution method; procedure, shortened: as §1
[28] = test system: Streptococcus pneumoniae; test: Antimicrobial activity against Streptococcus pneumoniae isolate 3481 by agar dilution method; procedure, shortened: as §1
[29] = test system: Streptococcus pneumoniae; test: Antimicrobial activity against Streptococcus pneumoniae isolate 1147 by agar dilution method; procedure, shortened: as §1
[30] = test system: Streptococcus pneumoniae; test: Antimicrobial activity against Streptococcus pneumoniae isolate 1384 by agar dilution method; procedure, shortened: as §1
[31] = test system: Streptococcus pneumoniae; test: Antimicrobial activity against Streptococcus pneumoniae isolate 24 by agar dilution method
[32] = test system: Streptococcus pneumoniae; test: Antimicrobial activity against Streptococcus pneumoniae isolate 3458 by agar dilution method
[33] = test system: Streptococcus pneumoniae; test: Antimicrobial activity against Streptococcus pneumoniae 5 by time-kill analysis
Procedure, shortened: as §2, with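 “12 and” for “12,”, “if” for “=”, “reduction” for “drop”, “90% and 99%” for “90%/99%/99.9%”, “also scored.” for “scored per strain.”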

[34] = test system: Streptococcus pneumoniae; test: Antimicrobial activity against Streptococcus pneumoniae isolate 33 by agar dilution method; procedure, shortened: as §1
[35] = test system: Streptococcus pneumoniae; test: Antimicrobial activity against Streptococcus pneumoniae isolate 3681 by agar dilution method; procedure, shortened: as §1
[36] = test system: Streptococcus pneumoniae; test: Antimicrobial activity against Streptococcus pneumoniae isolate 2688 by agar dilution method; procedure, shortened: as §1
[37] = test system: Streptococcus pneumoniae; test: Antimicrobial activity against Streptococcus pneumoniae 7 by time-kill analysis; procedure, shortened: as §2
[38] = test system: Streptococcus pneumoniae; test: Antimicrobial activity against Streptococcus pneumoniae isolate 2874 by agar dilution method; procedure, shortened: as §1
[39] = test system: Streptococcus pneumoniae; test: Antimicrobial activity against Streptococcus pneumoniae isolate 3412 by agar dilution method; procedure, shortened: as §1
[40] = test system: Streptococcus pneumoniae; test: Antimicrobial activity against Streptococcus pneumoniae isolate 3587 by agar dilution method
[41] = test system: Streptococcus pneumoniae; test: Antimicrobial activity against Streptococcus pneumoniae 9 by time-kill analysis
Procedure, shortened: as §2, with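 “12 and” for “12,”, “if” for “=”, “reduction” for “drop”, “90% and 99%” for “90%/99%/99.9%”, “also scored.” for “scored per strain.”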

[42] = test system: Streptococcus pneumoniae; test: Antimicrobial activity against Streptococcus pneumoniae 2 by time-kill analysis; procedure, shortened: as §2
[43] = test system: Streptococcus pneumoniae; test: Antimicrobial activity against penicillin-susceptible Streptococcus pneumoniae by agar dilution method
[44] = test system: Streptococcus pneumoniae; test: Antimicrobial activity against Streptococcus pneumoniae isolate 1564 by agar dilution method
[45] = test system: Streptococcus pneumoniae; test: Antimicrobial activity against Streptococcus pneumoniae 19A by agar dilution method; procedure, shortened: as §1
[46] = test system: Streptococcus pneumoniae; test: Antimicrobial activity against Streptococcus pneumoniae isolate 3346 by agar dilution method
[47] = test system: Streptococcus pneumoniae; test: Antimicrobial activity against Streptococcus pneumoniae isolate 1397 by agar dilution method; procedure, shortened: as §1

CO/N=C(\C(=O)N[C@@H]1C(=O)N2C(C(=O)O)=C(COC(N)=O)CS[C@H]12)c1ccco1 [CEFUROXIME]
MIC [1]: 8 µg/mL (≈ 18.9 µM)
MIC [2]: 4 µg/mL (≈ 9.43 µM)
MIC [3]: 0.25 µg/mL (≈ 0.589 µM)
MIC [4]: 16 µg/mL (≈ 37.7 µM)
MIC [5]: 4 µg/mL (≈ 9.43 µM)
MIC [6]: 8 µg/mL (≈ 18.9 µM)
MIC [7]: 4 µg/mL (≈ 9.43 µM)
MIC [8]: 4 µg/mL (≈ 9.43 µM)
MIC [9]: 16 µg/mL (≈ 37.7 µM)
MIC [10]: 2 µg/mL (≈ 4.71 µM)
MIC50 [11]: 4 µg/mL (≈ 9.43 µM)
MIC90 [11]: 16 µg/mL (≈ 37.7 µM)
MIC [12]: 4 µg/mL (≈ 9.43 µM)
MIC [13]: 0.03 µg/mL (≈ 0.0707 µM)
MIC [14]: 4 µg/mL (≈ 9.43 µM)
MIC [15]: 4 µg/mL (≈ 9.43 µM)
MIC [16]: 4 µg/mL (≈ 9.43 µM)
MIC [17]: 8 µg/mL (≈ 18.9 µM)
MIC [18]: 8 µg/mL (≈ 18.9 µM)
MIC50 [19]: 0.25 µg/mL (≈ 0.589 µM)
MIC90 [19]: 4 µg/mL (≈ 9.43 µM)
MIC [20]: 0.5 µg/mL (≈ 1.18 µM)
MIC [21]: 4 µg/mL (≈ 9.43 µM)
MIC [22]: 8 µg/mL (≈ 18.9 µM)
MIC [23]: 4 µg/mL (≈ 9.43 µM)
MIC [24]: 16 µg/mL (≈ 37.7 µM)
MIC [25]: 16 µg/mL (≈ 37.7 µM)
MIC [26]: 1 µg/mL (≈ 2.36 µM)
MIC [27]: 8 µg/mL (≈ 18.9 µM)
MIC [28]: 8 µg/mL (≈ 18.9 µM)
MIC [29]: 8 µg/mL (≈ 18.9 µM)
MIC [30]: 4 µg/mL (≈ 9.43 µM)
MIC [31]: 2 µg/mL (≈ 4.71 µM)
MIC [32]: 8 µg/mL (≈ 18.9 µM)
MIC [33]: 16 µg/mL (≈ 37.7 µM)
MIC [34]: 4 µg/mL (≈ 9.43 µM)
MIC [35]: 4 µg/mL (≈ 9.43 µM)
MIC [36]: 32 µg/mL (≈ 75.4 µM)
MIC [37]: 4 µg/mL (≈ 9.43 µM)
MIC [38]: 8 µg/mL (≈ 18.9 µM)
MIC [39]: 4 µg/mL (≈ 9.43 µM)
MIC [40]: 8 µg/mL (≈ 18.9 µM)
MIC [41]: 0.25 µg/mL (≈ 0.589 µM)
MIC [42]: 0.016 µg/mL (≈ 0.0377 µM)
MIC50 [43]: 0.03 µg/mL (≈ 0.0707 µM)
MIC90 [43]: 0.125 µg/mL (≈ 0.295 µM)
MIC [44]: 64 µg/mL (≈ 151 µM)
MIC50 [45]: 8 µg/mL (≈ 18.9 µM)
MIC90 [45]: 16 µg/mL (≈ 37.7 µM)
MIC [46]: 4 µg/mL (≈ 9.43 µM)
MIC [47]: 8 µg/mL (≈ 18.9 µM)
